ChEMBL document CHEMBL2429843 (J Med Chem, 2013)
Active and inactive are the calls of the source. The calls are words filed in the database; no cut-off is given here.

Tests used:
[1] = Inhibition of Haemophilus influenzae TrmD using S-[methyl-3H] adenosyl-L-methionine as substrate assessed as leucine-tRNA methylation after 1 hr by scintillation proximity assay
In short: (§1)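 Radiometric SPA: TrmD in 50 mM HEPES pH 7.5 with 5 mM MgCl2 (E. coli and K. pneumoniae 10 nM, S. aureus 10 nM, P. aeruginosa 5 nM, H. influenzae 4 nM in enzyme reagent), mixed 1:1 with a reagent of 0.05 μM [3H]SAM, 2 μM unlabelled SAM and 2 μM synthetic E. coli leucine-tRNA. Compounds are 2-fold serial DMSO dilutions. Incubation is 1 h at room temperature.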

[2] = Inhibition of Staphylococcus aureus TrmD using S-[methyl-3H] adenosyl-L-methionine as substrate assessed as leucine-tRNA methylation after 1 hr by scintillation proximity assay; in short: as §1
[3] = Inhibition of Escherichia coli TrmD using S-[methyl-3H] adenosyl-L-methionine as substrate assessed as leucine-tRNA methylation after 1 hr by scintillation proximity assay; in short: as §1
[4] = Selectivity ratio for Escherichia coli TrmD over human SET7/9
[5] = Selectivity ratio for Escherichia coli TrmD over human PRMT1
[6] = molecular target: T1, Histone-lysine N-methyltransferase SETD7 (Homo sapiens) (UniProt Q8WTS6); experiment: Inhibition of human SET7/9 at 20 uM relative to control
T1 sequence (whole entry): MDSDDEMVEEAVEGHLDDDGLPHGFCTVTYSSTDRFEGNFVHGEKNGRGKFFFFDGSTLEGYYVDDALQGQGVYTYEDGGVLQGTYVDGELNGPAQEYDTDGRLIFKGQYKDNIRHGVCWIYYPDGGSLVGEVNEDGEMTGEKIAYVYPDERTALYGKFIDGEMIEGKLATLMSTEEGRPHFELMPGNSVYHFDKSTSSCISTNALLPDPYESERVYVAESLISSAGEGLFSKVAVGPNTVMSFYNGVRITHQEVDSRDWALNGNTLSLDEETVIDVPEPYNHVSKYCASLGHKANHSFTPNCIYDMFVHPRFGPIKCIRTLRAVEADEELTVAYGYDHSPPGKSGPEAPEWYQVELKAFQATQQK

[7] = molecular target: Protein arginine N-methyltransferase 1 (Homo sapiens) (UniProt Q99873); experiment: Inhibition of human PRMT1 at 20 uM relative to control
Sequence of Protein arginine N-methyltransferase 1 (Homo sapiens) (Q99873 whole entry, looked up): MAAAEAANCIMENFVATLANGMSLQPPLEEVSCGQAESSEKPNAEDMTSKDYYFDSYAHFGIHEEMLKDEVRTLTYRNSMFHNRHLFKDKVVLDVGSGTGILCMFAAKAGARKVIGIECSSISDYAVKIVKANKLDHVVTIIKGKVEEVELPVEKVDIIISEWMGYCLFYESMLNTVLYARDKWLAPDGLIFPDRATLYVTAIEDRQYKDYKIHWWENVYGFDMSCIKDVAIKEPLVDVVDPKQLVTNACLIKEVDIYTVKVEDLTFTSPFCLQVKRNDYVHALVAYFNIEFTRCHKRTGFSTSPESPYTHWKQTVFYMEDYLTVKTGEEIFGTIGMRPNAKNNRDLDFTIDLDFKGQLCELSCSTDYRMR

[8] = Selectivity ratio of IC50 for Staphylococcus aureus TrmD to IC50 for Escherichia coli TrmD
[9] = Selectivity ratio of IC50 for Escherichia coli TrmD to IC50 for Pseudomonas aeruginosa TrmD
[10] = Inhibition of Pseudomonas aeruginosa TrmD using S-[methyl-3H] adenosyl-L-methionine as substrate assessed as leucine-tRNA methylation after 1 hr by scintillation proximity assay; in short: as §1
Klebsiella pneumoniae = experiment: Inhibition of Klebsiella pneumoniae TrmD using S-[methyl-3H] adenosyl-L-methionine as substrate assessed as leucine-tRNA methylation after 1 hr by scintillation proximity assay; in short: as §1
[11] = Inhibition of Acinetobacter baumannii TrmD using S-[methyl-3H] adenosyl-L-methionine as substrate assessed as leucine-tRNA methylation after 1 hr by scintillation proximity assay
[12] = molecular target: T1, Histone-lysine N-methyltransferase SETD7 (Homo sapiens); experiment: Inhibition of human SET7/9
[13] = Dissociation constant, pKa of the compound; assay type: physicochemical
[14] = Aqueous solubility of the compound; assay type: physicochemical; conditions: buffer

| Structure (SMILES) | IC50 [1] [µM] | IC50 [2] [µM] | IC50 [3] [µM] | further results |
| --- | --- | --- | --- | --- |
| Oc1ncnc2scc(-c3ccccc3)c12 | 4.7 | 11 | 17 |  |
| O=c1[nH]cnc2[nH]cc(-c3ccccc3)c12 | 17 | 2.3 | 98 |  |
| Nc1ncnc2c1ncn2[C@@H]1O[C@H](C[C@@H](N)CC[C@H](N)C(=O)O)[C@@H](O)[C@H]1O [SINEFUNGIN] | 1.9 | 160 | 11 | inhibition [12]: Active |
| NCCN1CCN(Cc2ccc(CNC(=O)c3csc4nc[nH]c(=O)c34)cc2)CC1 | 0.44 | 2.7 | 0.4 | Selectivity ratio [4]: 50; Selectivity ratio [5]: 50; inhibition [6]: < 10%; inhibition [7]: < 10% |
| NCc1ccc(CNC(=O)c2csc3nc[nH]c(=O)c23)cc1 | 0.56 | 4.3 | 0.91 | Selectivity ratio [4]: 50; pKa [13]: 14.4; Selectivity ratio [5]: 50; inhibition [6]: < 10%; inhibition [7]: < 10%; Ratio IC50 [8]: 5; Ratio IC50 [9]: 10; IC50 [10]: 0.098 µM; IC50 (Klebsiella pneumoniae): 0.83 µM; IC50 [11]: 0.61 µM |
| Cc1ccc(-c2csc3ncnc(O)c23)cc1 | 1.7 | 62 | 6.9 |  |
| Cc1cccc2nc[nH]c(=O)c12 |  |  |  | solubility [14]: > 500 µM |
| Cc1[nH]c2c(=O)n(C3CCNCC3)ccc2c1Cl |  |  |  | solubility [14]: > 500 µM |
| O=C(NCc1ccc(CNCCO)cc1)c1csc2nc[nH]c(=O)c12 | 1.2 | 1.8 | 0.89 |  |
| O=C(NCc1ccccn1)c1csc2nc[nH]c(=O)c12 | 8 | > 200 | 139 |  |
| c1ccc2[nH]c(-c3cnco3)cc2c1 |  |  |  | solubility [14]: > 500 µM |
| O=C(NCc1cccnc1)c1csc2nc[nH]c(=O)c12 | 3.6 | 73 | 11 |  |
| CCCNCc1ccc(CNC(=O)c2csc3nc[nH]c(=O)c23)cc1 | 1 | 6.6 | 1 |  |
| O=C(NCc1ccc(CN2CCN(CCO)CC2)cc1)c1csc2nc[nH]c(=O)c12 | 1.6 | 14 | 0.47 |  |
| O=c1[nH]cnc2sccc12 | 144 | 1340 | 120 |  |
| O=C(NCc1ccccc1)c1csc2nc[nH]c(=O)c12 | 2.6 | 64 | 6.5 |  |

| Structure (SMILES) | IC50 [1] [µM] | IC50 [2] [µM] | IC50 [3] [µM] | further results |
| --- | --- | --- | --- | --- |
| COc1ccc(-c2n[nH]c(N)n2)cc1 |  |  |  | solubility [14]: > 500 µM |
| O=C1CN(Cc2ccc(CNC(=O)c3csc4nc[nH]c(=O)c34)cc2)CCN1 | 9.3 | 22 | 2.8 |  |
| CN(C)Cc1ccc(CNC(=O)c2csc3nc[nH]c(=O)c23)cc1 | 1.2 | 27 | 1.8 |  |
| O=c1[nH]cnc2onc(-c3ccccc3)c12 | 1.1 | 6.7 | 4.8 | solubility [14]: > 500 µM |
| O=c1[nH]cnc2ccc(-c3ccccc3)cc12 | 11 | > 200 |  |  |
| NCCNCc1ccc(CNC(=O)c2csc3nc[nH]c(=O)c23)cc1 | 0.33 | 7.4 | 0.44 | Selectivity ratio [4]: 50; Selectivity ratio [5]: 50; inhibition [6]: < 10%; inhibition [7]: < 10%; Ratio IC50 [8]: 5; Ratio IC50 [9]: 10; IC50 [10]: 0.044 µM; IC50 (Klebsiella pneumoniae): 0.61 µM; IC50 [11]: 0.74 µM |
| NC(=O)c1ccc(CNC(=O)c2csc3nc[nH]c(=O)c23)cc1 | 7.1 | 25 | 4.7 |  |
| O=c1[nH]cnc2[nH]nc(-c3ccccc3)c12 | 30 | 1.4 | > 200 |  |
| N=C(N)c1ccc(CNC(=O)c2csc3nc[nH]c(=O)c23)cc1 | 1.1 | 5.5 | 0.9 |  |
| O=C(NCc1ccc(CN2CCNCC2)cc1)c1csc2nc[nH]c(=O)c12 | 1.6 | 7.6 | 0.89 | Selectivity ratio [4]: 50; Selectivity ratio [5]: 50; inhibition [6]: < 10%; inhibition [7]: < 10% |
| COCCNCc1ccc(CNC(=O)c2csc3nc[nH]c(=O)c23)cc1 | 1.7 | 12 | 1.3 |  |
| O=C(NCc1ccc(CNCc2ncc[nH]2)cc1)c1csc2nc[nH]c(=O)c12 | 1.5 | 8.2 | 0.52 | Selectivity ratio [4]: 50; pKa [13]: 6.5; Selectivity ratio [5]: 50; inhibition [6]: < 10%; inhibition [7]: < 10%; Ratio IC50 [8]: 5; Ratio IC50 [9]: 10; IC50 [10]: 0.067 µM; IC50 (Klebsiella pneumoniae): 0.31 µM; IC50 [11]: 0.23 µM |
| O=C(NCc1ccc(-c2ccccc2)cc1)c1csc2nc[nH]c(=O)c12 | 64 | 105 | 33 |  |
| O=C(NCc1ccc(CO)cc1)c1csc2nc[nH]c(=O)c12 | 10 | 38 | 5.9 |  |
| N=C(NCc1ccc(CNC(=O)c2csc3nc[nH]c(=O)c23)cc1)NC1CC1 | 0.49 | 2.9 | 0.19 | Selectivity ratio [4]: 50; Selectivity ratio [5]: 50; inhibition [6]: < 10%; inhibition [7]: < 10% |

Second part, led by results:

| IC50 [1] [µM] | IC50 [2] [µM] | IC50 [3] [µM] | Structure (SMILES) | further results |
| --- | --- | --- | --- | --- |
| 1.1 | 4.7 | 0.67 | O=C(NCc1ccc(CN2CCCC2)cc1)c1csc2nc[nH]c(=O)c12 |  |
| 1.3 | 7.3 | 0.44 | O=C(NCc1ccc(CN2CCC(O)CC2)cc1)c1csc2nc[nH]c(=O)c12 | Selectivity ratio [4]: 50; Selectivity ratio [5]: 50; inhibition [6]: < 10%; inhibition [7]: < 10% |
| 16 | 21 | 52 | O=c1[nH]cnc2scc(C3CCCC3)c12 |  |
| 0.42 | 2.7 | 0.29 | O=C(NCc1ccc(CN2CC[C@@H](O)C2)cc1)c1csc2nc[nH]c(=O)c12 | Ratio IC50 [8]: 5; Ratio IC50 [9]: 10; IC50 [10]: 0.063 µM; IC50 (Klebsiella pneumoniae): 0.51 µM; IC50 [11]: 0.24 µM |
| > 200 | > 200 | > 200 | CC(=O)N1CCC(c2csc3nc[nH]c(=O)c23)C1 (configuration not stated) |  |
| > 200 | > 200 | > 200 | CN(Cc1ccccc1)C(=O)c1csc2nc[nH]c(=O)c12 |  |
| > 200 | > 200 | > 200 | O=c1[nH]cnc2scc(C3CCNC3)c12 (configuration not stated) |  |
| 0.33 | 1.2 | 0.18 | NC1CCN(Cc2ccc(CNC(=O)c3csc4nc[nH]c(=O)c34)cc2)CC1 | Selectivity ratio [4]: 50; Selectivity ratio [5]: 50; inhibition [6]: < 10%; inhibition [7]: < 10%; Ratio IC50 [8]: 5; Ratio IC50 [9]: 10; IC50 [10]: < 0.039 µM; IC50 (Klebsiella pneumoniae): 0.35 µM; IC50 [11]: 0.58 µM |
| 0.33 | 1.8 | 0.33 | NC1CN(Cc2ccc(CNC(=O)c3csc4nc[nH]c(=O)c34)cc2)C1 | Ratio IC50 [8]: 5; Ratio IC50 [9]: 10; IC50 [10]: 0.25 µM; IC50 (Klebsiella pneumoniae): 1.3 µM; IC50 [11]: 1.3 µM |
| 0.6 | 6.3 | 0.4 | O=C(NCc1ccc(CN2CC[C@H](O)C2)cc1)c1csc2nc[nH]c(=O)c12 | Ratio IC50 [8]: 5; Ratio IC50 [9]: 10; IC50 [10]: 0.12 µM; IC50 (Klebsiella pneumoniae): 0.63 µM; IC50 [11]: 0.63 µM |
| 49 | > 200 | 123 | C[C@@H](NC(=O)c1csc2nc[nH]c(=O)c12)c1ccccc1 |  |
| 1.8 | 12 | 4.9 | NCC1CCC(CNC(=O)c2csc3nc[nH]c(=O)c23)CC1 (configuration not stated) |  |
| > 200 | > 200 | > 200 | C[C@H](NC(=O)c1csc2nc[nH]c(=O)c12)c1ccccc1 |  |
| 0.66 | 5.2 | 0.33 | NC1CCCN(Cc2ccc(CNC(=O)c3csc4nc[nH]c(=O)c34)cc2)C1 (configuration not stated) | Selectivity ratio [4]: 50; Selectivity ratio [5]: 50; inhibition [6]: < 10%; inhibition [7]: < 10% |
| 0.67 | 34 | 2.1 | Cn1cc(-c2csc3nc[nH]c(=O)c23)cn1 |  |
| 8.2 | 72 | 19 | O=C(NCc1ccncc1)c1csc2nc[nH]c(=O)c12 |  |
